Data set [1] can be described thus: Selectivity index, ratio of CC50 for MDCK cells to EC50 for Influenza A virus A/WSN/33 (H1N1). It is filed as toxicity. The conditions noted are these: dog, read-out: Ratio CC50/EC50.
Data set [2] is described as follows: Antiviral activity against Influenza A virus A/WSN/33(H1N1) infected in MDCK cells expressing ST6Gal 1 preincubated with virus and cells for 30 mins followed viral infection measured after 2 to 3 days by naphthalene black dye-based plaque reduction assay. The format is functional, cell-based, Influenza A virus (A/WSN/1933(H1N1)).
The next data set has as its system MDCK. Description: Cytotoxicity against MDCK cells after 48 hrs by neutral red uptake assay. The format is cell-based, Canis lupus familiaris. The conditions noted are these: dog. In short, it runs like this: (§1)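 Serially diluted compound in serum-free DMEM for 48 h at 37 °C, 5% CO2. Neutral red 40 µg/mL for 4 h, absorbance read at 540 nm. CC50 from variable-slope dose-response fit.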

Data set [3] relates to Influenza A virus. Description: Inhibition of Influenza A virus AM2 proton channel expressed in Xenopus laevis frog oocytes at 100 uM after 2 mins by electrophysiological two-electrode voltage clamp assay. The format is cell-based. A digest of the protocol:
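Two-electrode voltage clamp on oocytes microinjected with RNA for AM2-WT or AM2-S31N. Compound at 100 µM for 2 min at pH 5.5. Read-out is percent inhibition of AM2 current, mean of three independent measurements.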
(In general: Two-electrode voltage clamp holds a large cell at a set potential and records current.)

Data set [4] can be described thus: Antiviral activity against Influenza A virus A/California/07/2009(H1N1) infected in MDCK cells expressing ST6Gal 1 preincubated with virus and cells for 30 mins followed viral infection measured after 2 to 3 days by naphthalene black dye-based plaque reduction assay. It is filed as functional, cell-based. In general terms: Plaque reduction counts the foci of infection that form in a cell layer.

A short description of data set [5]: Selectivity index, ratio of CC50 for human A549 cells to EC50 for Influenza A virus A/Texas/04/2009 (H1N1). It is filed as toxicity. The note with it: read-out: Ratio CC50/EC50.
Data set [6] deals with Influenza A virus. Description: Antiviral activity against Influenza A virus A/Switzerland/9715293/2013 (H3N2) infected in MDCK cells expressing ST6Gal 1 preincubated with virus and cells for 30 mins followed viral infection measured after 2 to 3 days by naphthalene black dye-based plaque reduction assay. It is filed as functional, cell-based.
The nature of data set [7]: Antiviral activity against Influenza A virus A/Texas/04/2009(H1N1) infected in MDCK cells expressing ST6Gal 1 preincubated with virus and cells for 30 mins followed viral infection measured after 2 to 3 days by naphthalene black dye-based plaque reduction assay. It is filed as functional, cell-based.
The nature of data set [8]: Antiviral activity against Influenza A virus A/Denmark/528/2009(H1N1) infected in MDCK cells expressing ST6Gal 1 preincubated with virus and cells for 30 mins followed viral infection measured after 2 to 3 days by naphthalene black dye-based plaque reduction assay. It is filed as functional, cell-based.
The subject of data set [9] is Influenza A virus. Description: Antiviral activity against Influenza A virus A/Denmark/524/2009 (H1N1) infected in MDCK cells expressing ST6Gal 1 preincubated with virus and cells for 30 mins followed viral infection measured after 2 to 3 days by naphthalene black dye-based plaque reduction assay. It is filed as functional, cell-based.
Data set [10] can be described thus: Selectivity index, ratio of CC50 for human A549 cells to EC50 for Influenza A virus A/Denmark/528/2009 (H1N1). The format is toxicity. The conditions noted are these: read-out: Ratio CC50/EC50.
A short description of data set [11]: Selectivity index, ratio of CC50 for human A549 cells to EC50 for Influenza A virus A/Switzerland/9715293/2013 (H3N2). The note with it: read-out: Ratio CC50/EC50. It is filed as toxicity.
The test system of the next data set is A549. Description: Cytotoxicity against human A549 cells after 48 hrs by neutral red uptake assay. It is filed as cell-based. The note with it: a549, 48 h. In short, it runs like this:
as §1

Data set [12] is described as follows: Selectivity index, ratio of CC50 for human A549 cells to EC50 for Influenza A virus A/California/07/2009 (H1N1). The format is toxicity. The conditions noted are these: read-out: Ratio CC50/EC50.
The nature of data set [13]: Selectivity index, ratio of CC50 for human A549 cells to EC50 for Influenza A virus A/WSN/33(H1N1). The format is toxicity. The note with it: read-out: Ratio CC50/EC50.
A short description of data set [14]: Antiviral activity against Influenza A virus A/Washington/29/2009(H1N1) infected in MDCK cells expressing ST6Gal 1 preincubated with virus and cells for 30 mins followed viral infection measured after 2 to 3 days by naphthalene black dye-based plaque reduction assay. The format is functional, cell-based. A digest of the protocol:
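Plaque reduction assay in MDCK cells expressing ST6Gal I instead of regular MDCK cells. Virus stocks were grown in MDCK cells with 2 µg/ml N-acetyl trypsin, harvested at 2 days and clarified, then titered by plaque assay on ST6Gal I-expressing MDCK cells.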

A short description of data set [15]: Selectivity index, ratio of CC50 for human A549 cells to EC50 for Influenza A virus A/Washington/29/2009 (H1N1). The note with it: read-out: Ratio CC50/EC50. The format is toxicity.
Data set [16] is described as follows: Selectivity index, ratio of CC50 for human A549 cells to EC50 for Influenza A virus A/Denmark/524/2009 (H1N1). The conditions noted are these: read-out: Ratio CC50/EC50. The format is toxicity.

As a reminder, the EC50 is the concentration giving half of the maximal effect. Low readings indicate an effect from little substance, high ones a need for much substance. The CC50 is the concentration giving 50% cytotoxicity. Higher therefore signals lower toxicity to the cells. For orientation: inhibition means the drop in the measured response relative to a control, in per cent. Low readings indicate a response near the control, high ones a response far below the control. Regarding `CC(C)(C)c1ccc(CNC23CC4CC(CC(O)(C4)C2)C3)cc1`, the selectivity ratio in [1] was 12.8. Further, a half-maximal response in [2] (EC50) required 2.5 µM. Also, it took 32 µM to reach half-maximal cytotoxicity in the data set on MDCK (CC50). Further, the inhibition in the data set on Influenza A virus [3] is 22.3%.

As for `C[Si](C)(c1ccccc1)c1ccc(CNC23CC4CC(CC(O)(C4)C2)C3)cc1`, in [1], the selectivity ratio amounted to 2.3. Besides, the concentration for a half-maximal effect (EC50) in [2] was determined as 5.9 µM. The same molecule displayed a cytotoxic concentration (CC50) in the data set with MDCK of 13.3 µM. For the same molecule, the inhibition with Influenza A virus [3] was determined as 33.6%.

Consider `CC[Si](C)(C)c1ccc(CNC23CC4CC(CC(O)(C4)C2)C3)cc1`, for which, in the data set with MDCK, the CC50 was determined as 21.8 µM. This molecule came in with an inhibition with Influenza A virus [3] of 18.2%.

Take `C[Si](C)(C)c1ccc(CNC23CC4CC(CC(C4)C2)C3)cc1`: in data set [1], the selectivity ratio is 1.7. In data set [2], this molecule displayed a concentration giving a half-maximal response (EC50) of 4.8 µM. In the data set on MDCK, this molecule had a CC50 of 8 µM. The same molecule yielded an inhibition in the data set on Influenza A virus [3] of 21.8%.

On to `CC(C)[Si](c1ccc(CNC23CC4CC(CC(O)(C4)C2)C3)cc1)(C(C)C)C(C)C`, for which the half-maximal effective concentration (EC50) in [2] (Influenza A virus, MDCK) is > 10 µM. Besides, the midpoint of cytotoxicity in the data set on MDCK, the CC50, lay at 11.4 µM. The same molecule gave an inhibition in the data set on Influenza A virus [3] of 17.8%.

With `CC(C)(C)c1ccc(CNC23CC4CC(CC(C4)C2)C3)cc1`, the selectivity ratio in data set [1] turned out to be 3.7. In addition, in data set [2], the EC50 worked out at 3.5 µM. Also, it took 12.8 µM to reach half-maximal cytotoxicity in the data set on MDCK (CC50). This molecule also had an inhibition in the data set on Influenza A virus [3] of 9.9%.

Take `C[Si](C)(C)c1ccc(CNC23CC4CC(CC(O)(C4)C2)C3)cc1`: the half-maximal effective concentration (EC50) in data set [4] was 1.2 µM; in the data set with Influenza A virus [6], 0.7 µM; in data set [7] it was 0.6 µM; in [8], 3 µM; in the data set with Influenza A virus [9], 0.6 µM; in [2] (Influenza A virus, MDCK) it was 0.4 µM. Moreover, a half-maximal response in data set [14] (EC50) required 1.4 µM. For the same molecule, the selectivity ratio was determined as 102 in data set [1]; 122 in data set [5]; 24.4 in data set [10]; 105 in data set [11]; 61 in [12]; 183 in data set [13]. The results for the selectivity ratio in [15] and in data set [16] were 52.3 and 122, respectively. Also, the CC50 in the data set with A549 is 73.2 µM; in the data set on MDCK it was 40.7 µM. The inhibition in the data set on Influenza A virus [3] was 9.5%.

As to `C[Si](C)(C)c1ccc(CNC23CC4CC(CC(C4)C2)C3)nc1`, the selectivity ratio in data set [1] worked out at 3. The molecule also returned a half-maximal effective concentration (EC50) in [2] of 3.4 µM. The same molecule gave a 50% cytotoxic concentration (CC50) in the data set on MDCK of 10.3 µM. In the data set with Influenza A virus [3], this molecule came in with an inhibition of 5.9%.

The values above are taken from ChEMBL document CHEMBL4033658, “Design and expeditious synthesis of organosilanes as potent antivirals targeting multidrug-resistant influenza A viruses” (Eur J Med Chem, 2017).
